Laboratory results: ChEMBL document CHEMBL4266019, “Discovery and Structure-Activity-Relationship Study of N-Alkyl-5-hydroxypyrimidinone Carboxamides as Novel Antitubercular Agents Targeting Decaprenylphosphoryl-β-d-ribose 2'-Oxidase” (J Med Chem, 2018)
Numbering of substitutions follows the chain as printed. ≈ marks a conversion by molar mass, not a printed value. Calls of active or inactive are those of the source. No cut-off for these calls is given here.

Key:
[1] = system: T1, Decaprenylphosphoryl-beta-D-ribose oxidase (Mycobacterium tuberculosis (strain ATCC 25618 / H37Rv)), P9WJF1 [N364S]; assay: Inhibition of DprE1 N364S mutant in Mycobacterium tuberculosis H37Rv assessed as bacterial growth inhibition after 4 weeks
T1 sequence (whole entry): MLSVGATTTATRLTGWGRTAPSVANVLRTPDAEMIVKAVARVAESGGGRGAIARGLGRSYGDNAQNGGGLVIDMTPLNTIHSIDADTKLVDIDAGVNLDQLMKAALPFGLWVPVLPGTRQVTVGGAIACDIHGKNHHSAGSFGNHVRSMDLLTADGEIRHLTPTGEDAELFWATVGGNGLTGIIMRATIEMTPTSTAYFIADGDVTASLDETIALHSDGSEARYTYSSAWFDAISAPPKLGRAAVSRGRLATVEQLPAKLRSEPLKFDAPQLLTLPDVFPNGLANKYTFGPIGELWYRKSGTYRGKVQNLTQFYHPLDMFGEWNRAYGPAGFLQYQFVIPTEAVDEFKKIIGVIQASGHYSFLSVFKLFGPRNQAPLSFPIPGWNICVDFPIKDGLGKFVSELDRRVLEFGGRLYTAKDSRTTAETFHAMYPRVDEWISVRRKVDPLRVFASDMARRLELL

[2] = system: T2, Decaprenylphosphoryl-beta-D-ribose oxidase (Mycobacterium tuberculosis (strain ATCC 25618 / H37Rv)), P9WJF1 [Y314H]; assay: Inhibition of DprE1 Y314H mutant in Mycobacterium tuberculosis H37Rv assessed as bacterial growth inhibition after 4 weeks
T2 sequence (whole entry): T1 sequence (whole entry) with Y314H, S364N
How it was run: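 Resistant mutants were selected by plating 10^7–10^9 H37Rv cells on 7H11/OADC containing 2×, 5× or 10× MIC, with drug-free plates for counts, at 37 °C for 4 weeks. Colonies from 10× MIC were regrown in 7H9/ADC and MIC-tested. Genomes were sequenced after CTAB DNA isolation.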

[3] = system: T3, Decaprenylphosphoryl-beta-D-ribose oxidase (Mycobacterium tuberculosis (strain ATCC 25618 / H37Rv)), P9WJF1 [P116S]; assay: Inhibition of DprE1 P116S mutant in Mycobacterium tuberculosis H37Rv assessed as bacterial growth inhibition after 4 weeks
T3 sequence (whole entry): T1 sequence (whole entry) with P116S, S364N

[4] = system: Mycobacterium tuberculosis H37Rv; assay: Ratio of MIC for inhibition of DprE1 Y314H mutant-mediated growth of Mycobacterium tuberculosis H37Rv to MIC for inhibition of DprE1-mediated growth of Mycobacterium tuberculosis H37Rv
How it was run: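 Resistant mutants were selected by plating 10^7, 10^8 and 10^9 H37Rv cells on 7H11/OADC agar containing 2×, 5× and 10× MIC of the hit compound, then incubating at 37 °C for 4 weeks. Colonies from 10× MIC plates were grown in 7H9/ADC and MIC-tested against the parental strain. Whole-genome sequencing found the DprE1 Y314H mutation.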

[5] = system: T4, Decaprenylphosphoryl-beta-D-ribose oxidase (Mycobacterium tuberculosis (strain ATCC 25618 / H37Rv)), P9WJF1 [Y314C]; assay: Inhibition of DprE1 Y314C mutant in Mycobacterium tuberculosis H37Rv assessed as bacterial growth inhibition after 4 weeks
T4 sequence (whole entry): T1 sequence (whole entry) with Y314C, S364N

[6] = system: Mycobacterium tuberculosis; assay: Antitubercular activity against Mycobacterium tuberculosis H37Rv harboring dprE1-dprE2 mutant after 10 days in absence of anhydrotetracycline; format: functional, organism-based
How it was run: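 DprE12–TetON1 strain (H37Rv with integrated attL5 plasmid constitutively expressing dprE1, dprE2, aftA, embC) washed and diluted to OD580nm 0.01 in drug-free 7H9-based medium. Half received anhydrotetracycline 500 ng/mL. Tested against 14-point 2-fold dilutions, 1% DMSO final, at 37 °C, 5% CO2. OD580nm read at day 10. BTZ043 and TCA1 served as positive controls.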

For `Cn1c(Cc2ccccc2C(F)(F)F)nc(C(=O)NCc2ccccc2)c(O)c1=O`, the MIC [1] was 2.34 µM (≈ 0.977 µg/mL), the MIC [2] was greater than 50 µM and the MIC [3] was 18.8 µM (≈ 7.85 µg/mL). The Ratio [4] was greater than 16 and the MIC [5] was 25 µM (≈ 10.4 µg/mL).

For `CC[C@@H](CO)NCCN[C@@H](CC)CO`, the Activity [6] was “Active”.

`CCOC(=O)NC(=O)c1ccsc1NC(=O)c1nc2ccccc2s1` was tested, and the Activity [6] was “Active”.

`CC(NC(=O)c1nc(Cc2ccccc2C(F)(F)F)n(C)c(=O)c1O)c1ccccc1` (centres undefined) was tested, and the Activity [6] was “inactive”.

For `C[C@H]1COC2(CCN(c3nc(=O)c4cc(C(F)(F)F)cc([N+](=O)[O-])c4s3)CC2)O1`, the Activity [6] was “Active”.
